Calls of active or inactive are those of the source. No cut-off for these calls is given here.
How the values were obtained:
MONO-MAC-6 [1] = experiment: Upregulation of CXCL3 mRNA expression level in LPS-stimulated human MONO-MAC-6 cells at 5 uM preincubated for 30 mins followed by LPS stimulation measured after 4 hrs by oligonucleotide array hybridization assay (reference value: 13.52); format: functional
MONO-MAC-6 [2] = experiment: Downregulation of ICAM1 mRNA expression level in human MONO-MAC-6 cells at 5 uM incubated for 30 mins measured after 6 hrs by oligonucleotide array hybridization assay relative to control; format: functional
Outline: (§1)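 Total RNA was isolated, transcribed and labeled with DY-647 dye, then co-hybridized with DY-548-labeled cDNA from untreated cells on an inflammation oligonucleotide chip (780 gene probes). Differential expression >1.5 was taken as significant.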

MONO-MAC-6 [3] = experiment: Decrease in inflammation-related genes in LPS-stimulated human MONO-MAC-6 cells preincubated for 30 mins followed by LPS stimulation measured after 6 hrs by microarray analysis; format: functional, cell-based; outline: as §1
MONO-MAC-6 [4] = experiment: Downregulation of PTGS2 mRNA expression level in human MONO-MAC-6 cells at 5 uM incubated for 30 mins measured after 6 hrs by oligonucleotide array hybridization assay relative to control; format: functional; outline: as §1
[5] = molecular target: T1, Acid ceramidase (Homo sapiens) (UniProt Q13510); experiment: Inhibition of TNFalpha-stimulated acid ceramidase in human PBMC assessed as ratio of C16-ceramide/lipid phosphate level at 10 uM preincubated for 30 mins followed by TNFalpha stimulation measured after 4 hrs by HPLC method (reference value: 0.49); format: cell-based
T1 sequence (whole entry): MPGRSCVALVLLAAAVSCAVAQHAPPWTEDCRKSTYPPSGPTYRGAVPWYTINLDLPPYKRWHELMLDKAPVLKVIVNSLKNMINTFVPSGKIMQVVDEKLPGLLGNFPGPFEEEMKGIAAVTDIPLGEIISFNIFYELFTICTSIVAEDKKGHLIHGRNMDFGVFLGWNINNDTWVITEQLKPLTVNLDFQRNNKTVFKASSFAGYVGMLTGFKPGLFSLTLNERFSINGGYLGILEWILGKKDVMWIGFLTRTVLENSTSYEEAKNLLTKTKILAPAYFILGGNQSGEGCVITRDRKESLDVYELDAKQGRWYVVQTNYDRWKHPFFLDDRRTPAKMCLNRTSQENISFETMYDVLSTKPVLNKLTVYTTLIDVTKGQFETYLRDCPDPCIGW
Outline: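 Human macrophages from primary culture were preincubated 30 min with 10 µM compound. They were then stimulated 4 h with mmLDL (54 µg/mL), TNFalpha (3 ng/mL) or exogenous C6-ceramide (10 µM), or left unstimulated. Individual ceramide species (C16 and C24:1) were quantified in the cell lipid extracts.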

[6] = molecular target: T2, Sphingomyelin phosphodiesterase (Homo sapiens) (UniProt P17405); experiment: Inhibition of mmLDL-stimulated acid sphingomyelinase in human PBMC lysates at 100 uM preincubated for 30 mins followed by mmLDL stimulation measured after 4 hrs by YO-PRO-1/Hoechst 33342 staining based assay
T2 sequence (whole entry): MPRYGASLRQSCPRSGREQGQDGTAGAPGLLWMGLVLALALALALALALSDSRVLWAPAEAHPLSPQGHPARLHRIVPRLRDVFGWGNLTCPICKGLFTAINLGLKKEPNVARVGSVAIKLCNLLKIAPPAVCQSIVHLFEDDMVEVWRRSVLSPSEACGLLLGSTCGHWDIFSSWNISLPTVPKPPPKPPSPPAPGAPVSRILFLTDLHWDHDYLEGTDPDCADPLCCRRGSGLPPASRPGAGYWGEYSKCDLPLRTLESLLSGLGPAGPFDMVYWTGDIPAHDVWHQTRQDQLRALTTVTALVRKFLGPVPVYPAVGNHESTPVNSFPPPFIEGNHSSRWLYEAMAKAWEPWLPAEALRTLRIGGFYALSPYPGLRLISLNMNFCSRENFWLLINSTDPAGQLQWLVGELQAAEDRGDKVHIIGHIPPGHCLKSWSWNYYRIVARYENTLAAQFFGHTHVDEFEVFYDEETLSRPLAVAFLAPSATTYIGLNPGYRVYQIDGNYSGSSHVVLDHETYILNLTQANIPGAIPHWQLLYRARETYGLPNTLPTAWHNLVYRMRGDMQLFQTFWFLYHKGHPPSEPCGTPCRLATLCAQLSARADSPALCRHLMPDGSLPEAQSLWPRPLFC

MONO-MAC-6 [7] = experiment: Upregulation of CXCL10 mRNA expression level in LPS-stimulated human MONO-MAC-6 cells at 5 uM preincubated for 30 mins followed by LPS stimulation measured after 1 hr by oligonucleotide array hybridization assay (reference value: 1.18); format: functional
MONO-MAC-6 [8] = experiment: Downregulation of CCL4 mRNA expression level in human MONO-MAC-6 cells at 5 uM incubated for 30 mins measured after 6 hrs by oligonucleotide array hybridization assay relative to control; format: functional; outline: as §1
MONO-MAC-6 [9] = experiment: Upregulation of PTGS2 mRNA expression level in LPS-stimulated human MONO-MAC-6 cells at 5 uM preincubated for 30 mins followed by LPS stimulation measured after 1 hr by oligonucleotide array hybridization assay (reference value: 1.01); format: functional
MONO-MAC-6 [10] = experiment: Downregulation of CCL20 mRNA expression level in human MONO-MAC-6 cells at 5 uM incubated for 30 mins measured after 2 hrs by oligonucleotide array hybridization assay relative to control; format: functional; outline: as §1
MONO-MAC-6 [11] = experiment: Downregulation of CCL20 mRNA expression level in human MONO-MAC-6 cells at 5 uM incubated for 30 mins measured after 4 hrs by oligonucleotide array hybridization assay relative to control; format: functional; outline: as §1
MONO-MAC-6 [12] = experiment: Upregulation of CXCL2 mRNA expression level in LPS-stimulated human MONO-MAC-6 cells at 5 uM preincubated for 30 mins followed by LPS stimulation measured after 1 hr by qRT-PCR method (reference value: 1.29); format: functional
MONO-MAC-6 [13] = experiment: Upregulation of PTGS2 mRNA expression level in LPS-stimulated human MONO-MAC-6 cells at 5 uM preincubated for 30 mins followed by LPS stimulation measured after 4 hrs by oligonucleotide array hybridization assay (reference value: 5.29); format: functional
MONO-MAC-6 [14] = experiment: Upregulation of IL-6 mRNA expression level in LPS-stimulated human MONO-MAC-6 cells at 5 uM preincubated for 30 mins followed by LPS stimulation measured after 4 hrs by qRT-PCR method (reference value: 76.46); format: functional
MONO-MAC-6 [15] = experiment: Upregulation of CXCL2 mRNA expression level in LPS-stimulated human MONO-MAC-6 cells at 5 uM preincubated for 30 mins followed by LPS stimulation measured after 2 hrs by oligonucleotide array hybridization assay (reference value: 4.20); format: functional
[16] = molecular target: T1, Acid ceramidase (Homo sapiens); experiment: Inhibition of C2-dihydroceramide-stimulated acid ceramidase in human PBMC assessed as reduction in C16-ceramide level at 10 uM preincubated for 30 mins followed by C2-dihydroceramide stimulation measured after 4 hrs by HPLC method; format: cell-based
MONO-MAC-6 [17] = experiment: Upregulation of CCL4 mRNA expression level in LPS-stimulated human MONO-MAC-6 cells at 5 uM preincubated for 30 mins followed by LPS stimulation measured after 2 hrs by oligonucleotide array hybridization assay (reference value: 5.78); format: functional
MONO-MAC-6 [18] = experiment: Upregulation of CCL20 mRNA expression level in LPS-stimulated human MONO-MAC-6 cells at 5 uM preincubated for 30 mins followed by LPS stimulation measured after 1 hr by oligonucleotide array hybridization assay (reference value: 1.07); format: functional

Question: How did the “fold change (FC)” value (MONO-MAC-6 [1]) turn out when COc1ccc(CCN(C)CCCn2c3ccccc3c3ccccc32)cc1 was run?
Answer: 8.83

Question: What about the “fold change (FC)” value (MONO-MAC-6 [2]) of the same compound?
Answer: 1.79

Question: What about the Activity (MONO-MAC-6 [3]) of the same compound?
Answer: Active

Question: What about the “fold change (FC)” value (MONO-MAC-6 [4]) of the same compound?
Answer: 2.23

Question: And the Ratio [5]?
Answer: 0.16

Question: What about the inhibition [6] of the same compound?
Answer: Active

Question: And the “fold change (FC)” value (MONO-MAC-6 [7])?
Answer: 1.69

Question: What about the “fold change (FC)” value (MONO-MAC-6 [8]) of the same compound?
Answer: 7.41

Question: What about the “fold change (FC)” value (MONO-MAC-6 [9]) of the same compound?
Answer: 1.1

Question: What about the “fold change (FC)” value (MONO-MAC-6 [10]) of the same compound?
Answer: 1

Question: What about the “fold change (FC)” value (MONO-MAC-6 [11]) of the same compound?
Answer: 1.4

Question: What about the “fold change (FC)” value (MONO-MAC-6 [12]) of the same compound?
Answer: 1.08

Question: What about the “fold change (FC)” value (MONO-MAC-6 [13]) of the same compound?
Answer: 4.07

Question: And the “fold change (FC)” value (MONO-MAC-6 [14])?
Answer: 29.11

Question: And the “fold change (FC)” value (MONO-MAC-6 [15])?
Answer: 3.88

Question: What about the inhibition [16] of the same compound?
Answer: inactive

Question: What about the “fold change (FC)” value (MONO-MAC-6 [17]) of the same compound?
Answer: 3.09

Question: And the “fold change (FC)” value (MONO-MAC-6 [18])?
Answer: 1.03
